Measured values as given in ChEMBL document CHEMBL4368858, “Search for a 5-CT alternative. In vitro and in vivo evaluation of novel pharmacological tools: 3-(1-alkyl-1H-imidazol-5-yl)-1H-indole-5-carboxamides, low-basicity 5-HT7 receptor agonists” (Medchemcomm, 2018).
Activity calls are given as the source filed them.

Key:
[1] = biological target: T1, 5-hydroxytryptamine receptor 2A (Homo sapiens, UniProt P28223); assay: Displacement of [3H]-ketanserin from recombinant human 5HT2A receptor expressed in CHOK1 cells measured after 1 hr by microbeta counting method; type: cell-based
T1 sequence (P28223 whole entry): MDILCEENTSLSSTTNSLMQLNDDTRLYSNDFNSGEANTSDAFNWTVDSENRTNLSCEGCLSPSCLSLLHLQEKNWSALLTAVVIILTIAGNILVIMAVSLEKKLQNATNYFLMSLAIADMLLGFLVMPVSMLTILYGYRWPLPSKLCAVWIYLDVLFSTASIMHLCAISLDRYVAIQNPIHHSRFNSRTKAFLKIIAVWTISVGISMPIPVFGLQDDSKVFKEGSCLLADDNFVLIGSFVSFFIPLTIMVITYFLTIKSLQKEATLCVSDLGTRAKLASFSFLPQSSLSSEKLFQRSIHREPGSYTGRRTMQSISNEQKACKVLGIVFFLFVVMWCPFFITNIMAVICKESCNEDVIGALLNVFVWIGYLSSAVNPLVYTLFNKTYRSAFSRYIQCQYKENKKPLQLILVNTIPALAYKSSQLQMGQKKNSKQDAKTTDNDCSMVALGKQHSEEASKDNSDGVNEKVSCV
Procedure, shortened: (§1)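 Radioligand displacement on cloned human receptors stably expressed in HEK-293 cells, except 5-HT2A, which was expressed in CHO cells. Radioligands: [3H]-LSD for 5-HT6, [3H]-5-CT for 5-HT7, [3H]-ketanserin for 5-HT2A, [3H]-raclopride for D2.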

[2] = biological target: T2, 5-hydroxytryptamine receptor 6 (Homo sapiens, UniProt P50406); assay: Displacement of [3H]-LSD from recombinant human 5HT6 receptor expressed in HEK293 cells measured after 1 hr by microbeta counting method; type: cell-based; procedure, shortened: as §1
T2 sequence (P50406 whole entry): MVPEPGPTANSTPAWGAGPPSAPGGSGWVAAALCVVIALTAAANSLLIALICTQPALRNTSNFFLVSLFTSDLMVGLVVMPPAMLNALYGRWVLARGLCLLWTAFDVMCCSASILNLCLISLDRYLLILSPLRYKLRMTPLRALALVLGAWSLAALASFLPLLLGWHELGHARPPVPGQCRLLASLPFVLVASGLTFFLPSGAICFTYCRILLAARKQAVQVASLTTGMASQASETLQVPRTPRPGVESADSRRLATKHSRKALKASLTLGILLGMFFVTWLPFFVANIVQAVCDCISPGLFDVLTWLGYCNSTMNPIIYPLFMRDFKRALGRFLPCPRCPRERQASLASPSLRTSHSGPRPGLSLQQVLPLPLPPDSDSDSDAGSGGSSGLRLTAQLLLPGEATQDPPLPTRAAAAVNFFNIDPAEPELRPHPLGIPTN

D(2) dopamine receptor = D(2) dopamine receptor (Homo sapiens, UniProt P14416); assay: Displacement of [3H]-raclopride from recombinant human D2LR receptor expressed in HEK293 cells measured after 1 hr by microbeta counting method; type: cell-based; procedure, shortened: as §1
Sequence of D(2) dopamine receptor (P14416 whole entry): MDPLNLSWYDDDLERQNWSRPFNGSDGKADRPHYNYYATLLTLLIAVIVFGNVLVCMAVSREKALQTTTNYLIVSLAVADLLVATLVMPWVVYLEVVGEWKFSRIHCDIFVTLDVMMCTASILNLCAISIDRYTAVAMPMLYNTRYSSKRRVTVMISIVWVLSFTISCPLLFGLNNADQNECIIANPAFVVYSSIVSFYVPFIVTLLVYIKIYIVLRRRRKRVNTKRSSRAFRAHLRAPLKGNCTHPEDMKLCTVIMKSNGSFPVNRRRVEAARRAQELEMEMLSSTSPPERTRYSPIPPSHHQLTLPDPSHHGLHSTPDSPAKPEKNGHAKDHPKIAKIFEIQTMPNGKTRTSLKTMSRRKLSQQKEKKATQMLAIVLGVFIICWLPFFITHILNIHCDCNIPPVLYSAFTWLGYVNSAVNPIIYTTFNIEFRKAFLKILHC

Homo sapiens = species: Homo sapiens; assay: Selectivity ratio of Ki for displacement of [3H]-8-OH-DPAT from recombinant human 5HT1A receptor expressed in HEK293 cell membranes to Ki for displacement of [3H]-5-CT from recombinant human 5HT7b receptor expressed in HEK293 cell membranes
[3] = Permeability of the compound by PAMPA; type: ADME; settings: read-out: permeability
Procedure, shortened: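 Passive permeability measured on a pre-coated PAMPA plate system. Concentrations were quantified against calibration curves made by capillary electrophoresis with diode-array detection. The permeability coefficient Pe is reported in 10^-6 cm s^-1 as mean ± SD of triplicates.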

P-glycoprotein (ABCB1) = P-glycoprotein (ABCB1) (Homo sapiens, UniProt P08183); assay: Inhibition of recombinant human membrane bound Pgp assessed as basal ATP consumption at 100 uM after 40 mins by Pgp-Glo luminescence assay relative to control; set-up: scale not given: the % may be the effect or the level left; settings: read-out: Activity
Sequence of P-glycoprotein (ABCB1) (P08183 whole entry): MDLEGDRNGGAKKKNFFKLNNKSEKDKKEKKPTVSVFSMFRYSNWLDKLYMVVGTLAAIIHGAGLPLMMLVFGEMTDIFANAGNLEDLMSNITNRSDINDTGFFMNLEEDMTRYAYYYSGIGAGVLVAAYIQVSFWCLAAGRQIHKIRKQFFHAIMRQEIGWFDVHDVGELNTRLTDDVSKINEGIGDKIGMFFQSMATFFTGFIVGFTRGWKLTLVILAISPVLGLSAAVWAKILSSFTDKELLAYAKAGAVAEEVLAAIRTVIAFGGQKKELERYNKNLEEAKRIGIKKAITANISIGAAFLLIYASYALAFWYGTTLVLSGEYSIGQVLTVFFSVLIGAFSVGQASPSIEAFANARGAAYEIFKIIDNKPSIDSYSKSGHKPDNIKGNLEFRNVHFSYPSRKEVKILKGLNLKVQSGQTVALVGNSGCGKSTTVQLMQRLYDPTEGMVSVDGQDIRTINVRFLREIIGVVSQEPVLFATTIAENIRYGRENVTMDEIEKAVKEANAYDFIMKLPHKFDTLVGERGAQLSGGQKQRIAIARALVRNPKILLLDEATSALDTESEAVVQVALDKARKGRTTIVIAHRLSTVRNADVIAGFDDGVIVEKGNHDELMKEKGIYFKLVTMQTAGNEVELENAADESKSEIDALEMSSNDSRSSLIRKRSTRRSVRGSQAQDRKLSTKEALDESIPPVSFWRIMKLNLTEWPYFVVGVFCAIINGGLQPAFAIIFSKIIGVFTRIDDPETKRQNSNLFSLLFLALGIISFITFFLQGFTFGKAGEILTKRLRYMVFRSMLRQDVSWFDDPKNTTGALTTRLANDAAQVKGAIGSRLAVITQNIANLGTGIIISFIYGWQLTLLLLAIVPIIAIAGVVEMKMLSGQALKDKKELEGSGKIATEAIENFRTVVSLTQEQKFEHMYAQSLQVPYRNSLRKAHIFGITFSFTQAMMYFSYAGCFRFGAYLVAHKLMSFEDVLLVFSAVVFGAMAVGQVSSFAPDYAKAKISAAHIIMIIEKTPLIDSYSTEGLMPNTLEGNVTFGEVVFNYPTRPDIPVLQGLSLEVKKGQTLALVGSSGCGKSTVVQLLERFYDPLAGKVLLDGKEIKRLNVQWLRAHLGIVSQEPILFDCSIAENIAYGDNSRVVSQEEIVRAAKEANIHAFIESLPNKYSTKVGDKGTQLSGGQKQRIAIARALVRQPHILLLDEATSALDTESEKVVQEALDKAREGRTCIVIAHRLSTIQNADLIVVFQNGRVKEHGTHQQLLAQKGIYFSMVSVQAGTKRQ
Procedure, shortened: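 Pgp-Glo luminescence assay measuring Pgp ATP consumption. Compounds incubated with Pgp membranes at 100 μM for 40 min at 37 °C in triplicate. Na3VO4 (100 μM) used as reference inhibitor and verapamil (200 μM) as stimulator; basal activity taken as the vanadate-versus-untreated signal difference.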

[4] = Drug metabolism in human liver microsomes measured after 120 mins in presence of NADPH generating system by UPLC analysis; type: ADME, Microsome; settings: for Drug metabolism: microsomes, 2 h
Procedure, shortened: (§2)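 Incubation with human, rat or mouse liver microsomes for 120 min at 37 °C with an NADPH regeneration system. Reaction mixtures analysed by UPLC for metabolites and % substrate metabolized.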

[5] = Drug metabolism in rat liver microsomes measured after 120 mins in presence of NADPH generating system by UPLC analysis; type: ADME, Microsome; settings: for metabolised at 2 h: liver microsomes, read-out: Drug metabolism; procedure, shortened: as §2
[6] = Drug metabolism in mouse liver microsomes measured after 120 mins in presence of NADPH generating system by UPLC analysis; type: ADME, Microsome; settings: read-out: Drug metabolism; procedure, shortened: as §2
[7] = Retention time of the compound in mouse liver microsomes in presence of NADPH generating system by UPLC analysis; type: ADME, Microsome; procedure, shortened: as §2
CYP3A4 = CYP3A4 (Homo sapiens, UniProt P08684); assay: Inhibition of CYP3A4 (unknown origin) assessed as residual activity at 10 uM using beetle D-luciferin as substrate by CYP450-Glo assay relative to control; type: ADME; settings: CYP3A4 enzyme (unknown origin), probe beetle D-luciferin, read-out: Activity
Sequence of CYP3A4 (P08684 whole entry, canonical isoform): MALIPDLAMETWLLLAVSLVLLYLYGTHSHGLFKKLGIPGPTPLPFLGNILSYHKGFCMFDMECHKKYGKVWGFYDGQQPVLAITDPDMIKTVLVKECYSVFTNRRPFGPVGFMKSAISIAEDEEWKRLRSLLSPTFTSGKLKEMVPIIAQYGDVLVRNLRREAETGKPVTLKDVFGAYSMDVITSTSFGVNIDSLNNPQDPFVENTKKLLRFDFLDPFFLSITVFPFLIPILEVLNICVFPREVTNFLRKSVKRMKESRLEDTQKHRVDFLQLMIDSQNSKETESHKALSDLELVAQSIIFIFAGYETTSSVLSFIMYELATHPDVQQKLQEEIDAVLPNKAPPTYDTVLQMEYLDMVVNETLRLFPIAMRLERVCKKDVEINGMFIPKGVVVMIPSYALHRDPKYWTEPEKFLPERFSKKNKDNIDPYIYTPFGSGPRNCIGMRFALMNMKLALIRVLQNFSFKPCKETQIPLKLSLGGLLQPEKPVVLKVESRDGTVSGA
Procedure, shortened: (§3)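 Luminescent P450-Glo assays for CYP3A4, CYP2D6 and CYP2C9 run per the kit protocol. Triplicate wells, final concentrations 0.01–25 μM, same across all three isoforms. Activity given as % of control.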

CYP2D6 = CYP2D6 (Homo sapiens, UniProt P10635); assay: Inhibition of CYP2D6 (unknown origin) assessed as residual activity at 10 uM using beetle D-luciferin as substrate by CYP450-Glo assay relative to control; type: ADME; settings: CYP2D6 enzyme (unknown origin), probe beetle D-luciferin, read-out: Activity; procedure, shortened: as §3
Sequence of CYP2D6 (P10635 whole entry): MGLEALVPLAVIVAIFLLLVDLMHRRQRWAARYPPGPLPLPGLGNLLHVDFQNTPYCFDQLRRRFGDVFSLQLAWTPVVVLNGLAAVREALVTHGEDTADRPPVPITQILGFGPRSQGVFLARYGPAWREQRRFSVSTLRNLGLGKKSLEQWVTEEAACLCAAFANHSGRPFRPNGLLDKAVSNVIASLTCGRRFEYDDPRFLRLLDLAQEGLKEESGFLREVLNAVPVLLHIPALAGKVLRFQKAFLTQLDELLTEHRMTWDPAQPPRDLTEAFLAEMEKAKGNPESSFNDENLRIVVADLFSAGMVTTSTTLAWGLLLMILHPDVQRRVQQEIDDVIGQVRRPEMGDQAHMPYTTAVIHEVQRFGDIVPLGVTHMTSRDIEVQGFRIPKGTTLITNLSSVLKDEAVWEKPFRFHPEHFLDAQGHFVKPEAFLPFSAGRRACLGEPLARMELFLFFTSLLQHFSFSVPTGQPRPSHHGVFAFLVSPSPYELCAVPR

CYP2C9 = CYP2C9 (Homo sapiens, UniProt P11712); assay: Inhibition of CYP2C9 (unknown origin) assessed as residual activity at 25 uM using beetle D-luciferin as substrate by CYP450-Glo assay relative to control; type: ADME; settings: CYP2C9 enzyme (unknown origin), probe beetle D-luciferin, read-out: Activity; procedure, shortened: as §3
Sequence of CYP2C9 (P11712 whole entry): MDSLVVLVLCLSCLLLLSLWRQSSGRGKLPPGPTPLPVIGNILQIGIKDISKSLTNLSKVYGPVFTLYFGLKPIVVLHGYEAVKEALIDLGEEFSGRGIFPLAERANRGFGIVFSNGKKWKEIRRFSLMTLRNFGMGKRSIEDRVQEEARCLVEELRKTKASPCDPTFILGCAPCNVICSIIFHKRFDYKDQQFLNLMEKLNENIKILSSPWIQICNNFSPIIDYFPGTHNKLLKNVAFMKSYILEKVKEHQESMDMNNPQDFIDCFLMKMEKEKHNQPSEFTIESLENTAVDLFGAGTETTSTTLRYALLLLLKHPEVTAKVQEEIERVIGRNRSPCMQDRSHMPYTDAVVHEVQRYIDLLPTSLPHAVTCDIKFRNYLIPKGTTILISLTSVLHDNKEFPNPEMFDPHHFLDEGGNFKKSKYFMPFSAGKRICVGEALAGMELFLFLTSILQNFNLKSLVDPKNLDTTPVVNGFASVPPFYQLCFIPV

Cytochrome P450 3A4 = Cytochrome P450 3A4 (Homo sapiens, UniProt P08684); assay: Inhibition of CYP3A4 (unknown origin) using beetle D-luciferin as substrate by CYP450-Glo assay; type: ADME
Sequence of Cytochrome P450 3A4 (P08684 whole entry): as the sequence (P08684 whole entry, canonical isoform) above

Cytochrome P450 2D6 = Cytochrome P450 2D6 (Homo sapiens, UniProt P10635); assay: Inhibition of CYP2D6 (unknown origin) using beetle D-luciferin as substrate by CYP450-Glo assay; type: ADME
Sequence of Cytochrome P450 2D6 (P10635 whole entry): as the sequence (P10635 whole entry) above

[8] = Hepatotoxicity against human HepG2 cells assessed as ATP level at 100 uM after 3 hrs by CellTiter-Glo luminescent cell viability assay relative to control; type: toxicity, cell-based; settings: read-out: Activity
Procedure, shortened: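 HepG2 cells exposed 3 h at 1, 10 and 100 μM. […] Run in quadruplicate; result given as % of control.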

[9] = Mutagenicity in Salmonella typhimurium TA100 assessed as revertant colonies at 10 uM by Ames test; type: toxicity; settings: salmonella enterica subsp. enterica serovar typhimurium
Procedure, shortened: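 Ames microplate fluctuation assay with S. typhimurium TA100 in 384-well format, run in triplicate. Medium control baseline defined as mean revertants in growth medium + 1% DMSO plus one SD. Positive wells counted; a 2-fold increase over baseline flagged as a mutagen alert.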

Mus musculus [10] = assay: Reversal of MK-801-induced cognitive impairment in mouse assessed increase in novel object recognition at 1 mg/kg treated for 60 mins followed by MK-801 addition 30 mins prior to testing by novel object recognition test; type: functional, organism-based
Procedure, shortened: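 Mice adapted to an open field for 10 min. Next day: MK-801 0.3 mg kg-1 i.p. given 30 min before training, with the test compound given 60 min before MK-801. Training (T1) used two identical objects; in the retention trial 1 h later one object was replaced by a novel one. Exploration of each object was scored over 5 min. Means ± SEM.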

[11] = Toxicity in albino Swiss mouse assessed as effect on body temperature at 1 to 15 mg/kg; type: organism-based; settings: in vivo
Procedure, shortened: (§4)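 Albino Swiss mice housed singly 24 h before test, dosed 1, 5 or 15 mg kg-1 60 min before test. Rectal temperature read to 0.1 °C at t = 0 (T1) and +15 min (T2) after transfer to a new cage. SIH taken as T2 − T1; T1 compared with vehicle for basal temperature effect. Groups of 8–10; one-way ANOVA with Dunnett's test.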

Mus musculus [12] = assay: Anxiolytic-like activity in albino Swiss mouse assessed as reduction in stress-induced hyperthermia by measuring reduction in body temperature at 15 mg/kg administered 60 mins prior to testing measured for 15 mins; type: functional, organism-based; procedure, shortened: as §4
[13] = Retention time of the compound in rat liver microsomes in presence of NADPH generating system by UPLC analysis; type: ADME, Microsome
Procedure, shortened: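 Incubated with rat liver microsomes plus an NADPH regeneration system for 120 min at 37 °C. Reaction mixtures were analysed by UPLC to detect metabolites and their retention times.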

[14] = biological target: T3, 5-hydroxytryptamine receptor 1A (Homo sapiens, UniProt P08908); assay: Displacement of [3H]-8-OH-DPAT from recombinant human 5HT1A receptor expressed in HEK293 cells measured after 1 hr by microbeta counting method; type: cell-based
T3 sequence (P08908 whole entry): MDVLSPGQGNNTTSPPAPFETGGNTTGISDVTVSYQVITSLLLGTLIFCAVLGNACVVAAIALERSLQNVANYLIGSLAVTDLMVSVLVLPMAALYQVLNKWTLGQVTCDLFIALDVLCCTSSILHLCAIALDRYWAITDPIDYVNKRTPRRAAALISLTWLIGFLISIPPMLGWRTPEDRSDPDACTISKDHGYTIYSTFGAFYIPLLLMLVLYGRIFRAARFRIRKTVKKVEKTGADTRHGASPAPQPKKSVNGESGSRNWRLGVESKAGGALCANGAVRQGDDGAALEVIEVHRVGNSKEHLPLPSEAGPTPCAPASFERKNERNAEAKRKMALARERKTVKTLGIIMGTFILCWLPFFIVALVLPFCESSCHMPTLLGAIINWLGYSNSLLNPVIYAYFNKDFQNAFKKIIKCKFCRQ
Procedure, shortened: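 Cloned human 5-HT1A receptor stably expressed in HEK-293 cells; displacement of [3H]-8-OH-DPAT.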

[15] = biological target: 5-hydroxytryptamine receptor 7 (Homo sapiens, UniProt P34969); assay: Displacement of [3H]-5-CT from recombinant human 5HT7b receptor expressed in HEK293 cells measured after 1 hr by microbeta counting method; type: cell-based; procedure, shortened: as §1
Sequence of 5-hydroxytryptamine receptor 7 (P34969 whole entry): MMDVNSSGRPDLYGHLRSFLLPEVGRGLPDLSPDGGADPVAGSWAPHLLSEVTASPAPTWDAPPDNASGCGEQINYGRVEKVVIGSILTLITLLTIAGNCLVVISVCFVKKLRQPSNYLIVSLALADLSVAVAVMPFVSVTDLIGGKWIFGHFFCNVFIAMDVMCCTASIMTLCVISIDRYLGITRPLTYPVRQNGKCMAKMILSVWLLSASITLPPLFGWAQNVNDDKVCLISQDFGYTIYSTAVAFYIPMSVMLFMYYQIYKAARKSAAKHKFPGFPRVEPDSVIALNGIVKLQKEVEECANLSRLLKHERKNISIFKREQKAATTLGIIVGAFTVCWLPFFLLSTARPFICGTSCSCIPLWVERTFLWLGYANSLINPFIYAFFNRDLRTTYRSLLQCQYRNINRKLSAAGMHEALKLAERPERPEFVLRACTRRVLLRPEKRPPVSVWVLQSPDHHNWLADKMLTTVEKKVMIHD

[16] = biological target: T3, 5-hydroxytryptamine receptor 1A; assay: Displacement of [3H]8-OH-DPAT from recombinant human 5-HT1A receptor after 60 mins by scintillation counting analysis
Procedure, shortened: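 Radioligand displacement at cloned human 5-HT1A receptor stably expressed in HEK-293 cells, with [3H]-8-OH-DPAT as the radioligand.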

[17] = biological target: T1, 5-hydroxytryptamine receptor 2A; assay: Displacement of [3H]ketanserin from recombinant human 5-HT2A receptor after 60 mins by scintillation counting analysis
Procedure, shortened: (§5)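 Cloned human 5-HT2A receptor stably expressed in CHO cells; displacement of [3H]-ketanserin.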

[18] = biological target: T2, 5-hydroxytryptamine receptor 6; assay: Displacement of [3H]LSD from human recombinant 5-HT6 receptor after 120 mins by scintillation counting analysis
Procedure, shortened: (§6)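 Cloned human 5-HT6 receptor stably expressed in HEK-293 cells; displacement of [3H]-LSD.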

[19] = biological target: T1, 5-hydroxytryptamine receptor 2A; assay: Displacement of [3H]ketanserin from recombinant human 5-HT2A receptor expressed in cell membrane after 1.5 hrs by scintillation counting analysis; type: cell membranes; procedure, shortened: as §5
[20] = biological target: 5-hydroxytryptamine receptor 5A (Homo sapiens, UniProt P47898); assay: Displacement of [3H]LSD from human recombinant 5-HT5A receptor expressed in cell membrane after 1.5 hrs by scintillation counting analysis; type: cell membranes
[21] = biological target: T2, 5-hydroxytryptamine receptor 6; assay: Displacement of [3H]LSD from human recombinant 5-HT6 receptor expressed in cell membrane after 1.5 hrs by scintillation counting analysis; type: cell membranes; procedure, shortened: as §6
HEK293 = assay: Cytotoxicity against HEK293 cells assessed as reduction in cell viability at 1 uM after 72 hrs by MTS assay relative to control; settings: human, hek293, 72 h

Row | Compound | Ki [1] [µM] | Ki [2] [µM] | Ki (D(2) dopamine receptor) [µM] | activity at 40 min, 100 µM (P-glycoprotein (ABCB1)) [%] | metabolised at 2 h [6] [%] | activity at 10 µM (CYP3A4) [%] | activity at 10 µM (CYP2D6) [%] | activity at 25 µM (CYP2C9) [%] | Activity [9] | Ki [14] [µM] | Ki [15] [µM] | also measured
1 | CCn1cncc1-c1c[nH]c2ccc(C(N)=O)cc12 | > 10 | > 10 | > 10 | 19.3 | 14 | 2.9 | 43.4 | 104 | 5.6 | – | – | Ratio Ki (Homo sapiens): 25; Papp [3]: 2.78 ×10⁻⁶ cm/s; Drug metabolism [4]: Metabolite_Notdetected; metabolised at 2 h [5]: 7%; Retention_time [7]: 1.6 min; IC50 (Cytochrome P450 3A4): 0.31 µM; IC50 (Cytochrome P450 2D6): 7.47 µM; viability at 3 h, 100 µM [8]: 102%; Activity (Mus musculus [10]): Active; Activity [11]: Non-Toxic; Activity (Mus musculus [12]): Active
2 | NCCc1c[nH]c2ccc(C(N)=O)cc12 | – | – | – | 26.3 | 2 | 95.7 | 108 | 78.7 | 4 | – | – | Papp [3]: 3.54 ×10⁻⁶ cm/s; metabolised at 2 h ([4]; liver microsomes, read-out: Drug metabolism): 26%; metabolised at 2 h [5]: 20%; Retention_time [13]: 1.62 min
3 | CCn1cncc1-c1c[nH]c2ccc(C(=O)OC)cc12 | > 10 | 6.06 | > 10 | – | – | – | – | – | – | > 10 | 0.161 | –
4 | Cn1cncc1-c1c[nH]c2ccc(C(N)=O)cc12 | > 10 | 6.91 | 5.56 | 60 | 9 | 29.4 | 55 | 37.2 | 12.3 | 0.22 | 0.006 | Ratio Ki (Homo sapiens): 37; Drug metabolism [4]: Metabolite_Notdetected; Drug metabolism ([5]; microsomes, 2 h): Metabolite_Notdetected; IC50 (Cytochrome P450 3A4): 3.53 µM; IC50 (Cytochrome P450 2D6): 27.6 µM
5 | CCn1cncc1-c1c[nH]c2ccc(S(N)(=O)=O)cc12 | > 10 | 7.27 | > 10 | – | – | – | – | – | – | > 10 | 6.42 | –
6 | CCn1cncc1-c1c[nH]c2ccc(I)cc12 | > 10 | 1.67 | 4.85 | – | – | – | – | – | – | – | – | –
7 | Cc1nn(C)c(C)c1-c1cccc(CCN(C)C)c1 | – | – | – | – | – | – | – | – | – | – | – | Ki [16]: 0.7 µM; Ki [17]: > 1 µM; Ki [18]: > 1 µM
8 | N#Cc1ccc(CNC(=O)CCCCCN2CCN(c3ccccc3-c3ccccc3)CC2)cc1 | – | – | – | – | – | – | – | – | – | – | – | Ki [19]: 0.626 µM; Ki [20]: 0.178 µM
9 | c1ccc(-c2ccccc2N2CCNCC2)cc1 | – | – | – | – | – | – | – | – | – | – | – | Ki [19]: 1.19 µM; Ki [20]: 0.076 µM; Ki [21]: 0.596 µM
10 | N#CC(C#N)=NNc1cccc(Cl)c1 [CARBONYL CYANIDE M-CHLOROPHENYLHYDRAZONE] | – | – | – | – | – | – | – | – | – | – | – | Activity (HEK293): 40%
